Bioassay records as filed in PubChem BioAssay.
Sampled rows, rich in hits. Any-hit rate of the full collection: about 3.1%.
RBBP9 inh = blocks human serine hydrolase RBBP9; recombinant RBBP9, FP-Rh probe fluorescence polarization; inhibition, % at 7.94 µM; 220,000 tested, 0.2% active; AID 1515;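 active = inhibition above the campaign mean of all tested compounds plus 3 SD, cut at about 14% in these data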;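 note: plate controls were DMSO wells with RBBP9 for no effect and wells lacking RBBP9 protein for full effect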
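Measured by – fluorescence polarization · Test system – RBBP9 protein · Input – 2.5 µM RBBP9 dispensing solution, before mixing · Measure – percent inhibition from mP, scaled between DMSO and no-protein wells · Benchmarks – DMSO-treated enzyme wells and wells lacking RBBP9 · Times – preincubation 30 min plus labeling 45 min at 25 °C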
LEDGF integ inh = blocks HIV-1 LEDGF/p75-dependent DNA integration; AID 743269; TR-FRET IN-LEDGF/p75 DNA integration, Eu/Cy5; 370,000 tested, 0.64% active; inhibition, % at 3.7 µM;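 active = inhibition above the screen-wide mean plus 3 SD, cut at about 13% in these data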;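 note: signal is the Cy5 over europium emission ratio at 671 and 618 nm; 0% = plate median of compound wells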
ABHD5-PLIN5 inh = inhibitors of human ABHD5-perilipin-5 interaction; 360,000 tested, 0.78% active; inhibition, % at 4 µM; Split G. princeps luciferase complementation, luminescence, 4 h; Q00G26+Q8WTS1; AID 602281;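 active = inhibition above the mean inhibition across every tested compound plus 3 SD, cut at about 22% in these data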;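 note: 0% = DMSO only wells and the 100% control is not disclosed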
PRMT1 FP inh = PRMT1 (human) inhibition, primary screen; Q99873; recombinant PRMT1, activity-based probe fluorescence polarization; inhibition, % at 2.79 µM; 370,000 tested, 1.3% active; AID 652257;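 active = inhibition above about 21% made by adding two undisclosed values, limit read from the data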
MBD2 inh = MBD2-methylated oligo binding inhibition | Q9UBB5 | TR-FRET, MBD2 binding to methylated oligonucleotide | inhibition, % at 4.4 µM | 370,000 tested, 0.31% active | AID 686964; in the data active = inhibition above about 13%
UHRF1 MBD2 ctr = UHRF1 methyl-DNA binding inhibition. 370,000 tested, 0.75% active. UHRF1 binding to methylated oligo, TR-FRET. inhibition, % at 4.4 µM. Q96T88; in the data active = inhibition above about 21%;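 note: UHRF1 SRA domain binding a hemimethylated CpG hairpin DNA probe; 0% = median of test compound wells and 100% = reference inhibitor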
Target sequence (Q96T88 whole entry, looked up, the tested form may be a part): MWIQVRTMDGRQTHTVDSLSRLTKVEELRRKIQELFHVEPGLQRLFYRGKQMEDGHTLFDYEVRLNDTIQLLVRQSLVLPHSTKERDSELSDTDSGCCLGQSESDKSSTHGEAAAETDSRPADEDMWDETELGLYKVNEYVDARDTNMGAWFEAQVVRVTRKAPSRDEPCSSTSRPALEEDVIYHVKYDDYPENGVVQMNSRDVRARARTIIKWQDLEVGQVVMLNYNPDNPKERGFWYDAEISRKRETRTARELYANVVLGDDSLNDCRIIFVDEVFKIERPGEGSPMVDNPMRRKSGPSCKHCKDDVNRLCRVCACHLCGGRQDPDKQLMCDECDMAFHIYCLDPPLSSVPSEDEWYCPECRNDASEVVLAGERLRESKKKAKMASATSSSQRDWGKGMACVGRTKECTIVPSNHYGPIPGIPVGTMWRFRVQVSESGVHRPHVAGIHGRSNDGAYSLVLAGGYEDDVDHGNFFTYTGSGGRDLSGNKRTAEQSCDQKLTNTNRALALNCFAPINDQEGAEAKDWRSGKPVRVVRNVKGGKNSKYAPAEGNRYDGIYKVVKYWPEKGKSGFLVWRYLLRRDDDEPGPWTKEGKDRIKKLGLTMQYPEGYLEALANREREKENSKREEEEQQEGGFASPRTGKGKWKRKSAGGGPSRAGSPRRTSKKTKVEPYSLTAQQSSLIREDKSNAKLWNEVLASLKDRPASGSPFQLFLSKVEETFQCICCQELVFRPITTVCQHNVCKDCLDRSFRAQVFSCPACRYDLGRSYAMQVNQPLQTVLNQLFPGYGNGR
Starred values were filed as active, the others as inactive; i = inactive; nt = no result shown; + = active, no number.

SMILES | RBBP9 inh | LEDGF integ inh | ABHD5-PLIN5 inh | PRMT1 FP inh | MBD2 inh | UHRF1 MBD2 ctr
Cc1noc(C)c1S(=O)(=O)NCc1ccc2c(c1)OCO2 | nt | 6 | 7 | -6 | -4 | 3
NC(=O)c1ccc(SCC(=O)OCC(=O)N2CCCCC2)c([N+](=O)[O-])c1 | nt | 8 | 2 | 4 | -3 | -2
COc1ccc(-c2cc(C(=O)NNC(=S)NC(=O)c3c(-c4ccccc4)noc3C)[nH]n2)cc1 | -3 | -11 | -2 | 2 | 1 | 22*
CNC(=S)NNC(=O)c1ccccc1Br | -4 | 3 | -7 | -2 | -2 | 21*
COc1ccc(NCC(=O)Nc2cccc(S(=O)(=O)N3CCCC3)c2)cc1Cl | nt | 5 | -2 | -1 | -2 | 26*
CCC1=NN2C(=N)/C(=C\c3cccn3-c3ccc(C)cc3C)C(=O)N=C2S1 | -5 | 1 | 3 | 1 | 1 | 30*
CC(=O)Nc1ccc(-n2c(C)ccc2-c2ccccc2)cc1 | nt | -2 | 3 | 23* | 2 | 3
CN1/C(=C/C(=O)c2nc(S(C)(=O)=O)ncc2Cl)C(C)(C)c2ccccc21 | 8 | nt | 69* | nt | nt | nt
COc1ccc(NS(=O)(=O)c2cc(N)ccc2N2CCCCC2)cc1 | nt | 4 | 2 | -1 | 4 | -2
C/C(=N\N=C(N)N)c1ccc(Cl)cc1Cl | 0 | -5 | 6 | 2 | 1 | 38*
COc1ccc(N2CCCN(CC(=O)Nc3ccccc3C)CC2)cc1 | nt | -4 | nt | 3 | 2 | -4
COC(=O)c1ccc(Cn2cnc3c(cnn3-c3ccc(Cl)cc3)c2=O)o1 | 1 | -3 | -1 | 0 | -4 | 32*
COc1ccc(-c2n[nH]c(=S)n2-c2cc(OC)ccc2OC)cc1 | -8 | -1 | 0 | -1 | -2 | 1
O=C(O)C1=C(C(=O)Nc2cc(C(F)(F)F)ccc2Cl)CCCC1 | -8 | -3 | 4 | -1 | -1 | 29*
COC(=O)c1cc(NC(=O)CN2C(=O)CSC2=O)ccc1Cl | -4 | 4 | -3 | 3 | 8 | 23*
CC(C)CC(NC(=O)OCc1ccccc1)C(=O)NCC(=O)NCC(=O)OCc1ccccc1 (configuration not stated) | nt | -2 | nt | -1 | -8 | -1
Cc1ccc2nc(/C(C#N)=C/c3ccc(O)c(O)c3)[nH]c2c1 | nt | -1 | -2 | 27* | -4 | -5
C#CCN(C[C@@H]1[C@@H](OC(=O)NCc2ccccc2)[C@@H](OC(=O)NCc2ccccc2)CN(C(=O)OC(C)C)N1C(=O)OC(C)C)S(=O)(=O)c1ccc(C)cc1 | nt | -2 | 16 | -5 | 9 | 23*
COc1ccc(S[C@]2(C(=O)N3CCN(c4ncccn4)CC3)CC(=O)N(P(=O)(OC)OC)[C@@H]2c2ccc(OC)cc2)cc1 | nt | 6 | nt | 12 | 1 | 2
Cc1ccc2cc(CN(CC3CCCO3)C(=O)Nc3ccccc3F)c3nnnn3c2c1 (configuration not stated) | 7 | 4 | 9 | -2 | 2 | -1
COc1cc(NCCCCCCCN)c2ncccc2c1 | 2 | nt | -4 | nt | nt | nt
O=C1C(Cl)=C(Nc2ccccc2)C(=O)c2ccccc21 | -9 | 8 | 4 | 6 | -5 | -1
COc1ccc(OC)c(C(=O)CSc2nnc(SCc3cccc4ccccc34)s2)c1 | nt | -2 | nt | -2 | 0 | -1
CCCCCCCC(=O)Nc1cc(C(=O)NCCC)ccc1N1CCC2(CC1)CC(c1ccccc1)=NO2 | nt | 6 | 1 | 2 | 12 | 21*
S=c1[nH]nc(-c2n[nH]c3c2CCC3)n1N=Cc1ccc(Br)s1 | nt | 2 | nt | 19 | -3 | -3
SMILES | RBBP9 inh | LEDGF integ inh | ABHD5-PLIN5 inh | PRMT1 FP inh | MBD2 inh | UHRF1 MBD2 ctr
COCCn1c(C)cc(C(=O)COc2cccnc2[N+](=O)[O-])c1C | 2 | -1 | -1 | 2 | -4 | -4
O=C1/C(=C/c2ccc(N3CCOCC3)o2)SC(=Nc2ccccc2)N1CCc1c[nH]c2ccccc12 | 6 | nt | 77* | nt | nt | nt
CCC1CCc2sc(C(=O)Nc3cc(S(=O)(=O)N4CCOCC4)ccc3OC)cc2C1 (configuration not stated) | nt | 4 | nt | 2 | 3 | -1
N#CC1=C(N)Oc2cc(N)ccc2C1c1ccc(F)cc1F (configuration not stated) | nt | 6 | -1 | 24* | -5 | -7
O=C(Nc1ccccc1F)c1ccn[nH]1 | -3 | -2 | 5 | 6 | 3 | 75*
COc1ccc(N/C(=C\C(=O)c2ccccc2)c2ccccc2)cc1OC | nt | -4 | nt | 4 | 3 | 5
Cc1ccc(S(=O)(=O)N2C[C@H]3N(C(=O)OC(C)C)N(C(=O)OC(C)C)C[C@H](OC(=O)NCc4ccccc4F)[C@@]3(O)C2)cc1 | nt | -3 | -3 | 1 | 7 | 22*
Cc1ccc(-c2csc(NC(=O)c3cccc(N4C(=O)CCC4=O)c3)n2)o1 | -26 | nt | 22* | nt | nt | nt
COc1ccccc1-c1ccc(SCc2cccc(F)c2)nn1 | 3 | -5 | -12 | -1 | -6 | 58*
O=C1C=C(NCc2ccccc2)c2ccccc2C1=O | 0 | 12 | 5 | 7 | -21 | -7
COC(=O)[C@]12C[C@H](CC(=O)NCCCCc3ccccc3)C(=O)N(CCC3=CCCCC3)C1=C[C@H](C(C)(C)C)O[C@@H]2C | nt | -3 | nt | 10 | 3 | 0
COC(=O)c1cc2c(c3c4ccccc4n(S(=O)(=O)c4ccc(OC)cc4)c13)C(=O)N(Cc1ccco1)C2 | nt | 3 | nt | 6 | 3 | 2
C[C@H]1CCC/C=C/C(=O)c2c(cc(O)c(Cl)c2O)CC(=O)O1 | nt | 11 | nt | 7 | -1 | -1
OC(c1ccccc1)(c1ccccc1)C1CCN(CCCOc2ccc(C(F)(F)F)cc2)CC1 | nt | 1 | nt | -3 | -1 | 2
CCC(C(=O)Nc1ccccc1N1CCCC1)c1ccccc1F (configuration not stated) | nt | -1 | nt | 0 | -4 | 0
O=S(=O)(NC1CCCC1)c1ccc(S(=O)(=O)N2CCN(c3ccccc3)CC2)cc1 | -3 | 2 | -3 | -2 | 3 | -2
O=C(Nc1ccc(OC(=O)c2cccs2)cc1)c1ccco1 | -4 | 1 | -1 | 1 | 10 | 24*
O=C(Nc1ccccc1)c1cc(C2CCCCN2C(=O)c2ccc3c(c2)CCO3)on1 (configuration not stated) | nt | 6 | 6 | -9 | 0 | 0
CCCc1nc2ccc(C(=O)OC)cn2c1Cc1ccc(C)cc1 | nt | 6 | 0 | -3 | 10 | 22*
COc1ccc(-n2c(SCC(=O)Nc3ccccc3OC)nc(O)cc2=O)cc1 | -3 | -2 | 2 | 1 | 0 | 2
Cc1[nH][nH]c(=O)c1N=Nc1ccccc1Cl | -5 | 0 | -6 | 2 | -15 | -15
COC(=O)[C@@]1(Cc2ccccc2)[C@@H]2C(=CC(=O)[C@H]2CC(=O)C(=O)N(C)C)CN1C(=O)c1ccccc1 | -10 | nt | 31* | nt | nt | nt
CCOC(=O)c1c(-c2ccc(F)cc2)csc1NC(=O)C1CC=CCC1C(=O)O (configuration not stated) | -4 | -1 | -6 | 7 | -6 | -2
